tested on: Eudrilus; assay: Anthelmintic activity against Eudrilus sp. assessed as mean death time; assay type: functional; conditions: not given
How it was run: (§1)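 Earthworms exposed to test suspensions at 2 mg mL−1, prepared by triturating compound with Tween 80 (0.5%) and distilled water, stirring 30 min, then diluting to 0.2% w/v. Mebendazole suspension was made the same way. Death was confirmed by moving worms into 50 °C warm water and looking for movement. Mean death time (min) taken from triplicate sets.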

SMILES | Time [min]
COC(=O)[C@H](Cc1cnc[nH]1)NC(=O)[C@H](Cc1cnc[nH]1)NC(=O)c1cc(-c2nc3cc(C)c(C)cc3[nH]2)ccc1O | 21.78

tested on: not listed separately; assay: Growth inhibition of DLA cells at 500 ug/mL after 3 hrs; assay type: functional; conditions: Mus musculus
How it was run: (§2)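 DLA and EAC cells passaged intraperitoneally in albino mice, harvested after 15–20 days and adjusted to 1 × 10⁶ cells/mL. Dilutions in Dulbecco's medium (500–31.25, some down to 3.91 µg/mL; 5-FU reference) mixed 1:1 with cells and held 3 h at 37 °C. Trypan blue exclusion gave % growth inhibition; CTC50 by graphical extrapolation.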

SMILES | inhibition at 500 µg/mL [%]
COC(=O)[C@H](Cc1cnc[nH]1)NC(=O)[C@H](Cc1cnc[nH]1)NC(=O)c1cc(-c2nc3cc(C)c(C)cc3[nH]2)ccc1O | 36.8

tested on: not listed separately; assay: Growth inhibition of DLA cells at 250 ug/mL after 3 hrs; assay type: functional; conditions: Mus musculus; how it was run: as §2

SMILES | inhibition at 250 µg/mL [%]
COC(=O)[C@H](Cc1cnc[nH]1)NC(=O)[C@H](Cc1cnc[nH]1)NC(=O)c1cc(-c2nc3cc(C)c(C)cc3[nH]2)ccc1O | 31.6

tested on: not listed separately; assay: Growth inhibition of DLA cells at 125 ug/mL after 3 hrs; assay type: functional; conditions: Mus musculus; how it was run: as §2

SMILES | inhibition at 125 µg/mL [%]
COC(=O)[C@H](Cc1cnc[nH]1)NC(=O)[C@H](Cc1cnc[nH]1)NC(=O)c1cc(-c2nc3cc(C)c(C)cc3[nH]2)ccc1O | 21

tested on: not listed separately; assay: Growth inhibition of DLA cells at 62.5 ug/mL after 3 hrs; assay type: functional; conditions: Mus musculus; how it was run: as §2

SMILES | inhibition at 62.5 µg/mL [%]
COC(=O)[C@H](Cc1cnc[nH]1)NC(=O)[C@H](Cc1cnc[nH]1)NC(=O)c1cc(-c2nc3cc(C)c(C)cc3[nH]2)ccc1O | 15.8

tested on: not listed separately; assay: Growth inhibition of DLA cells at 31.25 ug/mL after 3 hrs; assay type: functional; conditions: Mus musculus; how it was run: as §2

SMILES | inhibition at 31.25 µg/mL [%]
COC(=O)[C@H](Cc1cnc[nH]1)NC(=O)[C@H](Cc1cnc[nH]1)NC(=O)c1cc(-c2nc3cc(C)c(C)cc3[nH]2)ccc1O | 7.89

tested on: not listed separately; assay: Growth inhibition of DLA cells after 3 hrs; assay type: functional; conditions: Mus musculus; how it was run: as §2

SMILES | CC50 [µM]
COC(=O)[C@H](Cc1cnc[nH]1)NC(=O)[C@H](Cc1cnc[nH]1)NC(=O)c1cc(-c2nc3cc(C)c(C)cc3[nH]2)ccc1O | > 877

tested on: not listed separately; assay: Growth inhibition of EAC cells at 500 ug/mL after 3 hrs; assay type: functional; conditions: Mus musculus, Ehrlich; how it was run: as §2

SMILES | inhibition at 500 µg/mL [%]
COC(=O)[C@H](Cc1cnc[nH]1)NC(=O)[C@H](Cc1cnc[nH]1)NC(=O)c1cc(-c2nc3cc(C)c(C)cc3[nH]2)ccc1O | 21.4

tested on: not listed separately; assay: Growth inhibition of EAC cells at 250 ug/mL after 3 hrs; assay type: functional; conditions: Mus musculus, Ehrlich; how it was run: as §2

SMILES | inhibition at 250 µg/mL [%]
COC(=O)[C@H](Cc1cnc[nH]1)NC(=O)[C@H](Cc1cnc[nH]1)NC(=O)c1cc(-c2nc3cc(C)c(C)cc3[nH]2)ccc1O | 14.3

tested on: not listed separately; assay: Growth inhibition of EAC cells at 125 ug/mL after 3 hrs; assay type: functional; conditions: Mus musculus, Ehrlich; how it was run: as §2

SMILES | inhibition at 125 µg/mL [%]
COC(=O)[C@H](Cc1cnc[nH]1)NC(=O)[C@H](Cc1cnc[nH]1)NC(=O)c1cc(-c2nc3cc(C)c(C)cc3[nH]2)ccc1O | 7.14

tested on: not listed separately; assay: Growth inhibition of EAC cells at 62.5 ug/mL after 3 hrs; assay type: functional; conditions: Mus musculus, Ehrlich; how it was run: as §2

SMILES | inhibition at 62.5 µg/mL [%]
COC(=O)[C@H](Cc1cnc[nH]1)NC(=O)[C@H](Cc1cnc[nH]1)NC(=O)c1cc(-c2nc3cc(C)c(C)cc3[nH]2)ccc1O | 7.14

tested on: not listed separately; assay: Growth inhibition of EAC cells at 31.25 ug/mL after 3 hrs; assay type: functional; conditions: Mus musculus, Ehrlich; how it was run: as §2

SMILES | inhibition at 31.25 µg/mL [%]
COC(=O)[C@H](Cc1cnc[nH]1)NC(=O)[C@H](Cc1cnc[nH]1)NC(=O)c1cc(-c2nc3cc(C)c(C)cc3[nH]2)ccc1O | 3.57

tested on: not listed separately; assay: Growth inhibition of EAC cells after 3 hrs; assay type: functional; conditions: Mus musculus, Ehrlich; how it was run: as §2

SMILES | CC50 [µM]
COC(=O)[C@H](Cc1cnc[nH]1)NC(=O)[C@H](Cc1cnc[nH]1)NC(=O)c1cc(-c2nc3cc(C)c(C)cc3[nH]2)ccc1O | > 877

tested on: not listed separately; assay: Anthelmintic activity against Megascoplex konkanensis ICARBC 211 assessed as mean paralyzing time; assay type: functional; conditions: not given
How it was run: (§3)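 Earthworms exposed to test suspensions at 2 mg mL^-1 (0.2% w/v), made by triturating compound with Tween 80 (0.5%) and distilled water, then mechanically stirred 30 min. Mebendazole suspension prepared alike as reference. Paralysis and death times recorded; death confirmed by no movement in 50 °C water. Means from triplicate sets.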

SMILES | TIME [h]
COC(=O)[C@H](Cc1cnc[nH]1)NC(=O)[C@H](Cc1cnc[nH]1)NC(=O)c1cc(-c2nc3cc(C)c(C)cc3[nH]2)ccc1O | 0.175

tested on: not listed separately; assay: Anthelmintic activity against Megascoplex konkanensis ICARBC 211 assessed as mean death time; assay type: functional; conditions: not given; how it was run: as §3

SMILES | TIME [h]
COC(=O)[C@H](Cc1cnc[nH]1)NC(=O)[C@H](Cc1cnc[nH]1)NC(=O)c1cc(-c2nc3cc(C)c(C)cc3[nH]2)ccc1O | 0.305

tested on: Pontoscolex corethrurus; assay: Anthelmintic activity against Pontoscolex corethrurus ICARBC 408 assessed as mean paralyzing time; assay type: functional; conditions: not given; how it was run: as §3

SMILES | Time [min]
COC(=O)[C@H](Cc1cnc[nH]1)NC(=O)[C@H](Cc1cnc[nH]1)NC(=O)c1cc(-c2nc3cc(C)c(C)cc3[nH]2)ccc1O | 12.22

tested on: Pontoscolex corethrurus; assay: Anthelmintic activity against Pontoscolex corethrurus ICARBC 408 assessed as mean death time; assay type: functional; conditions: not given; how it was run: as §1

SMILES | Time [min]
COC(=O)[C@H](Cc1cnc[nH]1)NC(=O)[C@H](Cc1cnc[nH]1)NC(=O)c1cc(-c2nc3cc(C)c(C)cc3[nH]2)ccc1O | 23.75

Reference: ChEMBL document CHEMBL1146375, “Synthetic studies on novel benzimidazolopeptides with antimicrobial, cytotoxic and anthelmintic potential” (2007)
